Experimental data: ChEMBL document CHEMBL1137637, “Quinuclidine derivatives as potential antiparasitics” (Antimicrob Agents Chemother, 2007); call rule not given here
Values after ≈ are worked out from the molar mass of the structure shown.

Assays:
Leishmania amazonensis [1] = experiment: Inhibition of sterol biosynthesis in Leishmania mexicana amazonensis promastigotes assessed as reduction in endogenous episterol level at 0.3 uM after 96 hrs by gas-liquid chromatography; format: functional; parameters: scale not given: the % may be the effect or the level left
How it was run: (§1)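 Promastigotes grown in liver infusion-tryptose medium with lactalbumin and 10% fetal calf serum at 26°C, static; drug added at 0.5 × 10⁷ to 1 × 10⁷ cells/ml and cells exposed for 96 h. Total lipids extracted; neutral lipids separated from polar lipids by silicic acid column chromatography; free sterols quantified by capillary gas-liquid chromatography and mass spectrometry as mass % of total sterols.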

Leishmania amazonensis [2] = experiment: Inhibition of sterol biosynthesis in Leishmania mexicana amazonensis promastigotes assessed as reduction in exogenous cholesterol level at 1 uM after 96 hrs by gas-liquid chromatography; format: functional; parameters: scale not given: the % may be the effect or the level left
How it was run: (§2)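 L. mexicana promastigotes exposed to compound for 96 h. Total lipids extracted and neutral sterols separated from polar lipids by silicic acid column chromatography. Sterols analysed by TLC and by quantitative capillary gas-liquid chromatography with mass spectrometry. Composition expressed as mass % of free sterols, compared with untreated control.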

Leishmania amazonensis [3] = experiment: Inhibition of sterol biosynthesis in Leishmania mexicana amazonensis promastigotes assessed as reduction in exogenous cholesterol level at 0.3 uM after 96 hrs by gas-liquid chromatography; format: functional; parameters: scale not given: the % may be the effect or the level left; how it was run: as §1
[4] = system: Trypanosoma brucei rhodesiense; experiment: Trypanocidal activity against Trypanosoma brucei rhodesiense STIB 900 bloodstream form after 72 hrs by resazurin assay; format: functional, organism-based; details: STIB 900, 72 h
How it was run: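 T. b. rhodesiense STIB 900 bloodstream forms in MEM with 2-mercaptoethanol and 15% heat-inactivated horse serum, with serial drug dilutions. Incubated 72 h at 37°C in 5% CO2. Resazurin added for 2–4 h more, fluorescence read at ex 536/em 588 nm. IC50 from sigmoidal curve. Duplicate, with an independent repeat for actives.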

Leishmania amazonensis [5] = experiment: Inhibition of sterol biosynthesis in Leishmania mexicana amazonensis promastigotes assessed as reduction in endogenous 5-dehydro episterol level at 0.3 uM after 96 hrs by gas-liquid chromatography; format: functional; parameters: scale not given: the % may be the effect or the level left; how it was run: as §1
Trypanosoma cruzi = experiment: Antitrypanosomal activity against trypomastigotes of Trypanosoma cruzi Tulahuen C2C4 containing lacZ gene in rat L6 cells after 4 days by chlorophenol red-beta-D-galactopyranoside/Nonidet assay; format: functional, organism-based; details: Tulahuen C2C4, L6, 96 h
How it was run: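 L-6 rat myoblasts seeded at 2,000 cells/well in RPMI 1640 with 10% FBS and 2 mM L-glutamine. After 24 h, 5,000 T. cruzi Tulahuen C2C4 lacZ trypomastigotes added with serial drug dilution. Incubated at 37°C in 5% CO2 for 4 days. CPRG/Nonidet substrate added and colour read at 540 nm after 2–4 h. IC50 from sigmoidal curve. Duplicate determinations.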

[6] = molecular target: T1, Farnesyltransferase, putative (Leishmania major, UniProt Q4Q5W4); experiment: Inhibition of Leishmania major recombinant squalene synthase expressed in Escherichia coli by liquid scintillation counter
T1 sequence (Q4Q5W4 whole entry): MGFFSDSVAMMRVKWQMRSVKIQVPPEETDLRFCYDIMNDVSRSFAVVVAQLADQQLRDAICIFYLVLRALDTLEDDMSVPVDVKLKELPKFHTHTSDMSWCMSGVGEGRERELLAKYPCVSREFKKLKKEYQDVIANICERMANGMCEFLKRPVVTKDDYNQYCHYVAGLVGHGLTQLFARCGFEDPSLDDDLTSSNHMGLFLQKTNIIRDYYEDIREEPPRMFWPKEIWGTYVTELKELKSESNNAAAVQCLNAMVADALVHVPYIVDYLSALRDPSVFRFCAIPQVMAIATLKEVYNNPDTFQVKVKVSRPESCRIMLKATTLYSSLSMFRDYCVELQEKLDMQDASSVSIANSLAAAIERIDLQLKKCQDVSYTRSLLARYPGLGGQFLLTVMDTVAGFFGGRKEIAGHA
How it was run: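 Soluble E. coli extract expressing L. major SQS truncated by 16 N-terminal and 40 C-terminal residues. Buffer: 50 mM phosphate pH 7.4, 20 mM MgCl2, 5 mM CHAPS, 1% Tween 80, 10 mM DTT, BSA, 0.25 mM NADPH, and a glucose-6-phosphate/G6PDH regenerating system. Substrate 0.5 μM radiolabelled farnesyl pyrophosphate. Squalene band counted by scintillation. IC50 from hyperbolic plot of five concentrations in duplicate, usually run twice.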

Leishmania amazonensis [7] = experiment: Antileishmanial activity against Leishmania mexicana amazonensis promastigotes by trypan blue exclusion method; format: functional, organism-based
How it was run: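 L. mexicana amazonensis promastigotes cultured in liver infusion-tryptose medium with lactalbumin and 10% FCS at 26°C, unagitated. Cultures started at 2 × 10⁶ cells/ml and drug added at 0.5–1 × 10⁷ cells/ml. Density counted by electronic particle counter and hemocytometer. Viability by trypan blue exclusion. Triplicate growth experiments.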

Leishmania amazonensis [8] = experiment: Inhibition of sterol biosynthesis in Leishmania mexicana amazonensis promastigotes assessed as reduction in endogenous episterol level at 1 uM after 96 hrs by gas-liquid chromatography; format: functional; parameters: scale not given: the % may be the effect or the level left; how it was run: as §2
Leishmania amazonensis [9] = experiment: Inhibition of sterol biosynthesis in Leishmania mexicana amazonensis promastigotes assessed as reduction in endogenous 5-dehydro episterol level at 1 uM after 96 hrs by gas-liquid chromatography; format: functional; parameters: scale not given: the % may be the effect or the level left; how it was run: as §2
Squalene synthase [10] = molecular target: T2, Squalene synthase (Homo sapiens, UniProt P37268); experiment: Inhibition of human recombinant squalene synthase expressed in Escherichia coli BL21(DE3 pLysS) by liquid scintillation counter
T2 sequence (P37268 whole entry): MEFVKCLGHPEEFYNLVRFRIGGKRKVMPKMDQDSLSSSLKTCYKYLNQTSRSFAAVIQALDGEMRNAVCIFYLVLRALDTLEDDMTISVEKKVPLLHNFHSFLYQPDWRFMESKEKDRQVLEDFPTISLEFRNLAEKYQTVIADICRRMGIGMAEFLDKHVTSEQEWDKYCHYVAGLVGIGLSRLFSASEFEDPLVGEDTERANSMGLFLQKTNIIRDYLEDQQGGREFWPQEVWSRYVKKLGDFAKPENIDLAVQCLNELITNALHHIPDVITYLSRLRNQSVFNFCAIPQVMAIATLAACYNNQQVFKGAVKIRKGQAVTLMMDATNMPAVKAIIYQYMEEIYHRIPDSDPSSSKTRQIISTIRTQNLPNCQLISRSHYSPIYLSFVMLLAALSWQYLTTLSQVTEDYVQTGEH
How it was run: (§3)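 Human SQS in extracts of E. coli BL21(DE3 pLysS) carrying pHSS16, assayed under the same conditions as the L. major enzyme. Buffer: phosphate pH 7.4, MgCl2, CHAPS, Tween 80, DTT, BSA, and NADPH with a regenerating system. Substrate 0.5 μM radiolabelled farnesyl pyrophosphate. Squalene band radioactivity counted by scintillation.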

L6 = experiment: Cytotoxicity against rat L6 cells after 72 hrs by resazurin assay; format: cell-based; details: L6, 72 h
How it was run: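 L-6 cells seeded at 4 × 10⁴ cells/ml in RPMI 1640 with 10% FBS and 2 mM L-glutamine. After 24 h, medium replaced with serial drug dilution and incubated for 72 h at 37°C in 5% CO2. Resazurin added for 2–4 h, fluorescence read at ex 536/em 588 nm. IC50 from sigmoidal curve. Duplicate, with an independent repeat for actives.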

Leishmania donovani = experiment: Antileishmanial activity against Leishmania donovani MHOM/ET/67/L82 axenic amastigotes after 72 hrs by resazurin assay; format: functional, organism-based; details: MHOM/ET/67/L82, 72 h
How it was run: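 L. donovani MHOM/ET/67/L82 amastigotes grown axenically at 37°C in synthetic minimal medium at pH 5.4 with 10% heat-inactivated FBS under 5% CO2. 1 × 10⁵ amastigotes per well with seven threefold dilutions, 30 to 0.041 μg/ml. After 72 h, resazurin added for 2–4 h more. Fluorescence read at ex 536/em 588 nm. IC50 taken from sigmoidal curve. Run in duplicate, with an independent repeat for actives.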

Plasmodium falciparum = experiment: Antiplasmodial activity after 48 hrs against chloroquine and pyrimethamine-resistant Plasmodium falciparum K1 in human erythrocytes by [3H]hypoxanthine uptake; format: functional, organism-based
How it was run: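 P. falciparum K1 in human red cells in RPMI 1640 with 5% Albumax, exposed to serial drug dilutions. Incubated 48 h at 37°C under reduced oxygen, then 0.5 μCi [³H]hypoxanthine per well for 24 h more. Cells harvested onto glass-fibre filters and counted by scintillation. Result expressed as % of untreated control, with IC50 from sigmoidal curve. Duplicate, plus an independent repeat for actives.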

Leishmania amazonensis [11] = experiment: Inhibition of sterol biosynthesis in Leishmania mexicana amazonensis promastigotes assessed as reduction in endogenous episterol level at 0.1 uM after 96 hrs by gas-liquid chromatography; format: functional; parameters: scale not given: the % may be the effect or the level left; how it was run: as §2
Leishmania amazonensis [12] = experiment: Inhibition of sterol biosynthesis in Leishmania mexicana amazonensis promastigotes assessed as reduction in endogenous 5-dehydro episterol level at 0.1 uM after 96 hrs by gas-liquid chromatography; format: functional; parameters: scale not given: the % may be the effect or the level left; how it was run: as §2
Squalene synthase [13] = molecular target: T2, Squalene synthase; experiment: Inhibition of human recombinant squalene synthase expressed in Escherichia coli BL21(DE3 pLysS) up to 1 uM by liquid scintillation counter; how it was run: as §3
Leishmania amazonensis [14] = experiment: Inhibition of sterol biosynthesis in Leishmania mexicana amazonensis promastigotes assessed as reduction in exogenous cholesterol level at 0.1 uM after 96 hrs by gas-liquid chromatography; format: functional; parameters: scale not given: the % may be the effect or the level left; how it was run: as §2
Leishmania amazonensis [15] = experiment: Inhibition of sterol biosynthesis in Leishmania mexicana amazonensis promastigotes assessed as reduction in exogenous cholesterol level at 3 uM after 96 hrs by gas-liquid chromatography; format: functional; parameters: scale not given: the % may be the effect or the level left; how it was run: as §2
Leishmania amazonensis [16] = experiment: Inhibition of sterol biosynthesis in Leishmania mexicana amazonensis promastigotes assessed as reduction in endogenous 5-dehydro episterol level at 3 uM after 96 hrs by gas-liquid chromatography; format: functional; parameters: scale not given: the % may be the effect or the level left; how it was run: as §2
Leishmania amazonensis [17] = experiment: Inhibition of sterol biosynthesis in Leishmania mexicana amazonensis promastigotes assessed as reduction in exogenous cholesterol level at 10 uM after 96 hrs by gas-liquid chromatography; format: functional; parameters: scale not given: the % may be the effect or the level left; how it was run: as §2
Leishmania amazonensis [18] = experiment: Inhibition of sterol biosynthesis in Leishmania mexicana amazonensis promastigotes assessed as reduction in endogenous cholesta-5,7,24-trien-3beta-ol level at 3 uM after 96 hrs by gas-liquid chromatography; format: functional; parameters: scale not given: the % may be the effect or the level left; how it was run: as §2
Leishmania amazonensis [19] = experiment: Inhibition of sterol biosynthesis in Leishmania mexicana amazonensis promastigotes assessed as reduction in endogenous cholesta-7,24-dien-3beta-ol level at 3 uM after 96 hrs by gas-liquid chromatography; format: functional; parameters: scale not given: the % may be the effect or the level left; how it was run: as §2
Leishmania amazonensis [20] = experiment: Inhibition of sterol biosynthesis in Leishmania mexicana amazonensis promastigotes assessed as reduction in endogenous episterol level at 3 uM after 96 hrs by gas-liquid chromatography; format: functional; parameters: scale not given: the % may be the effect or the level left; how it was run: as §2
Leishmania amazonensis [21] = experiment: Inhibition of sterol biosynthesis in Leishmania mexicana amazonensis promastigotes assessed as reduction in endogenous cholesta-7,24-dien-3beta-ol level at 1 uM after 96 hrs by gas-liquid chromatography; format: functional; parameters: scale not given: the % may be the effect or the level left; how it was run: as §2
Leishmania amazonensis [22] = experiment: Inhibition of sterol biosynthesis in Leishmania mexicana amazonensis promastigotes assessed as reduction in endogenous cholesta-5,7,24-trien-3beta-ol level at 1 uM after 96 hrs by gas-liquid chromatography; format: functional; parameters: scale not given: the % may be the effect or the level left; how it was run: as §2

Compound | Activity (Leishmania amazonensis [1]) | Activity (Leishmania amazonensis [2]) | Activity (Leishmania amazonensis [3]) | IC50 [4] | Activity (Leishmania amazonensis [5]) | IC50 (Trypanosoma cruzi) | IC50 [6] | MIC (Leishmania amazonensis [7]) | Activity (Leishmania amazonensis [8]) | Activity (Leishmania amazonensis [9]) | IC50 (L6) | IC50 (Leishmania donovani) | IC50 (Plasmodium falciparum) | Activity (Leishmania amazonensis [15]) | Activity (Leishmania amazonensis [16]) | Activity (Leishmania amazonensis [18]) | Activity (Leishmania amazonensis [19]) | Activity (Leishmania amazonensis [20]) | Activity (Leishmania amazonensis [22]) | other results
COc1ccc2cc(C3=CN4CCC3CC4)ccc2c1 | 13.4% | 41.2% | 13.9% | 2.2 µM | 72.7% | 10.2 µM | 0.49 µM | 0.3 µM (≈ 0.0796 µg/mL) | 15.8% | 43% | 98.8 µM | 1.4 µM | 9 µM | – | – | – | – | – | – | IC50 (Squalene synthase [10]): 2.8 µM
C(=C1/CN2CCC1CC2)/c1ccc(-c2ccccc2)cc1 | 33.3% | – | 36.7% | 0.7 µM | 18.1% | 1.8 µM | > 1 µM | 0.3 µM (≈ 0.0826 µg/mL) | – | – | 13.4 µM | 41.3 µM | 3.1 µM | – | – | – | – | – | – | Activity (Leishmania amazonensis [11]): 42.2%; Activity (Leishmania amazonensis [12]): 26.4%; IC50 (Squalene synthase [13]): Not Active; Activity (Leishmania amazonensis [14]): 31.4%
OC[C@H]1CC2CCN1C[C@@H]2C#Cc1ccc(-c2ccccc2)cc1 (some centres not stated) | – | 15.4% | – | 0.5 µM | – | 5.8 µM | > 1 µM | 10 µM (≈ 3.17 µg/mL) | 7.6% | 49.3% | 11 µM | 33.7 µM | 1.4 µM | 14% | 36% | 32.7% | 10.7% | 6.6% | 20.1% | Activity (Leishmania amazonensis [17]): >99%; Activity (Leishmania amazonensis [21]): 7.6%
CC(C)(C)[Si](C)(C)Oc1ccc(C2=CN3CCC2CC3)cc1 | – | 29.2% | – | 2.1 µM | – | 16.3 µM | > 1 µM | 3 µM (≈ 0.947 µg/mL) | 7.1% | 54.7% | 23.8 µM | 31.1 µM | 4.1 µM | 55.4% | 21.2% | 10.7% | 4.8% | 7.9% | 9% | –
